Source: ChEMBL document CHEMBL1687758, “Azithromycin alters macrophage phenotype and pulmonary compartmentalization during lung infection with Pseudomonas” (2010)
Calls of active or inactive are those of the source. The calls are words filed in the database; no cut-off is given here.

Experiments:
[1] = system: Mus musculus; test: Immunomodulatory activity in Pseudomonas aeruginosa M57-15 infected C57BL/6 mouse lung assessed as decrease of TNFalpha production in CD11b+ cells in lung digest at 0.16 g/kg, po measured after 7 days by flow cytometry; assay type: functional, organism-based
Method in brief: (§1)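 Lung digest cells (2 × 106) were stimulated for 4 h with 50 ng/ml PMA and 500 ng/ml ionomycin plus 10 μg/ml brefeldin A. They were surface-stained for CD11b/CD11c, fixed in 4% formalin, permeabilized with 0.05% saponin, Fc-blocked, and stained for intracellular TNF-α and IL-10 for flow cytometry. Mice were dosed at 0.16 g/kg by daily oral gavage from 4 days before infection.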

[2] = system: Mus musculus; test: Immunomodulatory activity in Pseudomonas aeruginosa M57-15 infected C57BL/6 mouse lung assessed as CD11b-c+ cell expression level in lung digest at 0.16 g/kg, po measured after 7 days by flow cytometry (reference value: 29.15 +/- 3.98 %); assay type: functional
Method in brief: (§2)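 Oral gavage of 0.16 g/kg daily (2% methylcellulose vehicle) began 4 days before intratracheal bead infection (1 × 105 to 2 × 10^5 CFU). On days 3, 7 and 14, cells were taken from lavage (0.3 mM EDTA buffer) and from collagenase/DNase lung digest (1 h, 37°C). Cells were stained for CD11b, CD11c, Gr-1, CD4, CD80, MHC-II and MR, with more than 50,000 events acquired. Counts were gated percent × manual cell count.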

[3] = system: Mus musculus; test: Immunomodulatory activity in Pseudomonas aeruginosa M57-15 infected C57BL/6 mouse lung assessed as CD11b-c+ cell expression level in lung lavage fluid at 0.16 g/kg, po measured after 14 days by flow cytometry (reference value: 72.38 +/- 13.69 %); assay type: functional; method in brief: as §2
[4] = system: Pseudomonas aeruginosa; test: Antibacterial activity against Pseudomonas aeruginosa M57-15 infected in C57BL/6 mouse assessed as effect on host weight loss at 0.16 g/kg, po measured up to 14 days; assay type: functional, organism-based
Method in brief: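 Dosing was 0.16 g/kg daily by oral gavage in 2% methylcellulose, or vehicle, from 4 days before intratracheal bead infection (1 × 105 to 2 × 10^5 CFU). Body weight was followed over the study and compared with a sham-infected group. Groups had 3 to 6 mice, and each experiment was repeated at least three times.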

[5] = system: Mus musculus; test: Immunomodulatory activity in Pseudomonas aeruginosa M57-15 infected C57BL/6 mouse lung assessed as increase of mannose receptor expression in CD11b+ Gr1+ cells in lung digest at 0.16 g/kg, po measured after 7 days by flow cytometry; assay type: functional, organism-based; method in brief: as §2
[6] = system: Mus musculus; test: Immunomodulatory activity in Pseudomonas aeruginosa M57-15 infected C57BL/6 mouse lung assessed as CD11b+c+ cell expression level in lung lavage fluid at 0.16 g/kg, po measured after 7 days by flow cytometry (reference value: 1.51 +/- 1.53 %); assay type: functional; method in brief: as §2
[7] = system: Mus musculus; test: Immunomodulatory activity in Pseudomonas aeruginosa M57-15 infected C57BL/6 mouse lung assessed as increase of arginase activity in lung digest at 0.16 g/kg, po measured after 7 days
[8] = system: Mus musculus; test: Immunomodulatory activity in Pseudomonas aeruginosa M57-15 infected C57BL/6 mouse lung assessed as increase of CD4+ T cell in lung lavage fluid at 0.16 g/kg, po measured after 7 to 14 days by flow cytometry; assay type: functional, organism-based; method in brief: as §2
[9] = system: Mus musculus; test: Immunomodulatory activity in Pseudomonas aeruginosa M57-15 infected C57BL/6 mouse lung assessed as CD11b+c+ cell expression level in lung lavage fluid at 0.16 g/kg, po measured after 3 days by flow cytometry (reference value: 2.38 +/- 0.75 %); assay type: functional; method in brief: as §2
[10] = system: Mus musculus; test: Immunomodulatory activity in Pseudomonas aeruginosa M57-15 infected C57BL/6 mouse lung assessed as increase of mannose receptor expression in lung digest at 0.16 g/kg, po measured after 7 days by flow cytometry; assay type: functional, organism-based; method in brief: as §2
[11] = system: Mus musculus; test: Immunomodulatory activity in Pseudomonas aeruginosa M57-15 infected C57BL/6 mouse lung assessed as decrease of IL-10 production in CD11b+ cells in lung digest at 0.16 g/kg, po measured after 7 days by flow cytometry; assay type: functional, organism-based; method in brief: as §1
[12] = system: Mus musculus; test: Immunomodulatory activity in Pseudomonas aeruginosa M57-15 infected C57BL/6 mouse lung assessed as increase of MHC2 expression in CD11b+ Gr1+ cells in alveolar space at 0.16 g/kg, po measured after 7 days by flow cytometry; assay type: functional, organism-based; method in brief: as §2
[13] = system: Mus musculus; test: Immunomodulatory activity in Pseudomonas aeruginosa M57-15 infected C57BL/6 mouse lung assessed as increase of CD4+ T cell in alveolar space at 0.16 g/kg, po measured after 7 days by flow cytometry; assay type: functional, organism-based; method in brief: as §2
[14] = system: Mus musculus; test: Immunomodulatory activity in Pseudomonas aeruginosa M57-15 infected C57BL/6 mouse lung assessed as decrease of CCL2 production in CD11b+ cells in lung lavage fluid at 0.16 g/kg, po measured after 7 days by flow cytometry; assay type: functional, organism-based
Method in brief: (§3)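 The first 1-ml lavage wash was frozen at −80°C. Samples diluted 5-fold were incubated 3 h at room temperature with capture beads for a cytometric bead array (IL-12p70, CCL2, TNF-α, IL-10, IFN-γ, IL-6) plus a PE-conjugated detection antibody. Fluorescence was read by flow cytometry against standard curves. Mice had daily oral 0.16 g/kg from 4 days before intratracheal infection.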

[15] = system: Mus musculus; test: Immunomodulatory activity in Pseudomonas aeruginosa M57-15 infected C57BL/6 mouse lung assessed as CD11b+c- cell expression level in lung lavage fluid at 0.16 g/kg, po measured after 14 days by flow cytometry (reference value: 1.15 +/- 0.62 %); assay type: functional; method in brief: as §2
[16] = system: Mus musculus; test: Immunomodulatory activity in Pseudomonas aeruginosa M57-15 infected C57BL/6 mouse lung assessed as up-regulation of CCR7 expression in CD11+ Gr1- cells in lung digest at 0.16 g/kg, po measured after 7 days by flow cytometry; assay type: functional, organism-based; method in brief: as §2
[17] = system: Mus musculus; test: Immunomodulatory activity in Pseudomonas aeruginosa M57-15 infected C57BL/6 mouse lung assessed as CD11b-c+ cell expression level in lung digest at 0.16 g/kg, po measured after 14 days by flow cytometry (reference value: 23.93 +/- 4.10 %); assay type: functional; method in brief: as §2
[18] = system: Mus musculus; test: Immunomodulatory activity in Pseudomonas aeruginosa M57-15 infected C57BL/6 mouse lung assessed as decrease of IFN-gamma production in CD11b+ cells in lung lavage fluid at 0.16 g/kg, po measured after 7 days by flow cytometry; assay type: functional, organism-based; method in brief: as §3
[19] = system: Mus musculus; test: Immunomodulatory activity in Pseudomonas aeruginosa M57-15 infected C57BL/6 mouse lung assessed as increase of total cells in lung digest at 0.16 g/kg, po measured after 14 days by flow cytometry; assay type: functional, organism-based; method in brief: as §2
[20] = system: Mus musculus; test: Immunomodulatory activity in Pseudomonas aeruginosa M57-15 infected C57BL/6 mouse lung assessed as decrease of IL-10 production in CD11b+ cells in lung lavage fluid at 0.16 g/kg, po measured after 7 days by flow cytometry; assay type: functional, organism-based; method in brief: as §3
[21] = system: Mus musculus; test: Immunomodulatory activity in Pseudomonas aeruginosa M57-15 infected C57BL/6 mouse lung assessed as reduction of CD11b- and Gr-1+ cells infiltration in lung lavage fluid at 0.16 g/kg, po measured after 7 days by flow cytometry; assay type: functional, organism-based; settings: in the assay text read “lung digest” for “lung lavage fluid”; method in brief: as §2
[22] = system: Mus musculus; test: Immunomodulatory activity in Pseudomonas aeruginosa M57-15 infected C57BL/6 mouse lung assessed as increase of total cells in lung digest at 0.16 g/kg, po measured by flow cytometry
[23] = system: Mus musculus; test: Immunomodulatory activity in Pseudomonas aeruginosa M57-15 infected C57BL/6 mouse lung assessed as CD11b+c- cell expression level in lung digest at 0.16 g/kg, po measured after 3 days by flow cytometry (reference value: 25.42 +/- 10.57 %); assay type: functional; method in brief: as §2

CC[C@H]1OC(=O)[C@H](C)[C@@H](O[C@H]2C[C@@](C)(OC)[C@@H](O)[C@H](C)O2)[C@H](C)[C@@H](O[C@@H]2O[C@H](C)C[C@H](N(C)C)[C@H]2O)[C@](C)(O)C[C@@H](C)CN(C)[C@H](C)[C@@H](O)[C@]1(C)O [AZITHROMYCIN]
Activity [1]: Active
Activity [2]: 20.36%
Activity [3]: 46.16%
Activity [4]: inactive
Activity [5]: Active
Activity [6]: 21.67%
Activity [7]: Active
Activity [8]: Active
Activity [9]: 2.37%
Activity [10]: Active
Activity [11]: inactive
Activity [12]: Active
Activity [13]: Active
Activity [14]: Active
Activity [15]: 2.24%
Activity [16]: Active
Activity [17]: 18.18%
Activity [18]: inactive
Activity [19]: Active
Activity [20]: inactive
Activity [21]: Active
Activity [22]: Active
Activity [23]: 14.42%
